One data set addresses CYP2C9 (Homo sapiens, UniProt P11712). The experiment in a line: cytochrome P450 inhibition, CYP2C9. The class given is in vitro ADME.
The next data set addresses CYP3A4 (Homo sapiens, UniProt P08684). Nature of the data set: cytochrome P450 inhibition, CYP3A4. The class given is in vitro ADME.
For another data set, the target named is CYP2C19 (Homo sapiens, UniProt P33261). Nature of the data set: cytochrome P450 inhibition, CYP2C19. It counts as in vitro ADME.
Another data set can be described thus: Caco-2 permeability. It counts as in vitro ADME, human. The conditions noted are these: human. An outline of the steps: (§1)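 Caco-2 cells grown in DMEM with 10% FBS, penicillin and streptomycin, seeded at 1×10^5 cells/cm2 on Transwell inserts and cultured 22 days at 37°C, 5% CO2. Preincubated 30 min in HBSS–HEPES. Only inserts with lucifer yellow ≤1% used, rechecked after the run. Test compound at 2 and 20 μM (1% DMSO final) added to donor, triplicate, A–B and B–A. Papp and efflux ratio calculated.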
A general note: Caco-2 monolayers are a common model of the intestinal barrier.

A further data set concerns Caco-2 cell monolayer. Nature of the data set: Caco-2 permeability. To be noted: Papp(B-A)/Papp(A-B). It counts as in vitro ADME, human. A digest of the protocol: as §1
In a further data set the target is CYP2D6 (Homo sapiens, UniProt P10635). Nature of the data set: cytochrome P450 inhibition, CYP2D6. The class given is in vitro ADME.
A further data set has as its target T1, CYP1A2 (Homo sapiens, UniProt P05177).
T1 sequence (P05177 1-516): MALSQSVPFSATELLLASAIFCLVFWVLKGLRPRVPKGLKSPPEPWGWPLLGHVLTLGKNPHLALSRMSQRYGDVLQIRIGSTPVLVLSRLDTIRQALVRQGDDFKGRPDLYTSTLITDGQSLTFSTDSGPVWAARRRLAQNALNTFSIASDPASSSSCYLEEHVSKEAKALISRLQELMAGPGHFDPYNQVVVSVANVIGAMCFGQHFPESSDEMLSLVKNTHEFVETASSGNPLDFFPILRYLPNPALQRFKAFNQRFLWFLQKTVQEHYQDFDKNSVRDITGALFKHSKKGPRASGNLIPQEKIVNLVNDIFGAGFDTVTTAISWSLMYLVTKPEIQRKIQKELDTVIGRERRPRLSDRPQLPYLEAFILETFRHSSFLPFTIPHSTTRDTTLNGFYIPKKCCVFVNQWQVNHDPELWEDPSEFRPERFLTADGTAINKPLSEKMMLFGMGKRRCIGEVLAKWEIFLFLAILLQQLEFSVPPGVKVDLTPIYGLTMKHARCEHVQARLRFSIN
The experiment in a line: cytochrome P450 inhibition, CYP1A2. The class given is in vitro ADME.

SMILES strings stand for the structures. Where two headings read alike, the source gives them in different places.

Chain of CYP3A4 (P08684 whole entry): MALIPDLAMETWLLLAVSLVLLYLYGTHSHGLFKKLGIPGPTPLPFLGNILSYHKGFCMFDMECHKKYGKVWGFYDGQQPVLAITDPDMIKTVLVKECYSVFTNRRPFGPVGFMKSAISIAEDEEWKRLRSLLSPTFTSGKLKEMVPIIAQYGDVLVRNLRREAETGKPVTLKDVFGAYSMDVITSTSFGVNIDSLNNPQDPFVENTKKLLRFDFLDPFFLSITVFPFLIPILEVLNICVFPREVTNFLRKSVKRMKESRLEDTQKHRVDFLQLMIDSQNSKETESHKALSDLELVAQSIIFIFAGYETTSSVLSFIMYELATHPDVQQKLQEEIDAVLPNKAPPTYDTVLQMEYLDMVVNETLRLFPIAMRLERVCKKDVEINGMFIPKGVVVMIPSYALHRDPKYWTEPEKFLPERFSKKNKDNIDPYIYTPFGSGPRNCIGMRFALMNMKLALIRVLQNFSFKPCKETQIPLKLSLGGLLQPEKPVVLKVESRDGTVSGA
Chain of CYP2C19 (P33261 whole entry): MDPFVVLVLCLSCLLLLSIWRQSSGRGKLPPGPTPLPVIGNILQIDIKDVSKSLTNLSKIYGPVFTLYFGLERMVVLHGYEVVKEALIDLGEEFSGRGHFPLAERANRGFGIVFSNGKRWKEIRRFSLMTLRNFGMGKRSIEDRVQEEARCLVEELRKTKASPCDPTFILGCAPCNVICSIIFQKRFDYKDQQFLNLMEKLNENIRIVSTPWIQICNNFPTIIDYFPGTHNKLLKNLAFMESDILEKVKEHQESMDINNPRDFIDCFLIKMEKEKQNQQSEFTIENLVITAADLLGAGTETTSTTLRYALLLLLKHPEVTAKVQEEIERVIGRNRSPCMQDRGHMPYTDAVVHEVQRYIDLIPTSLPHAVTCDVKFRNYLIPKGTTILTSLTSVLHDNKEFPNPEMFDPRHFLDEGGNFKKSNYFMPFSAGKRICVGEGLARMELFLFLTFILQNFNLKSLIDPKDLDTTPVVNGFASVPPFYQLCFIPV
Chain of CYP2C9 (P11712 whole entry): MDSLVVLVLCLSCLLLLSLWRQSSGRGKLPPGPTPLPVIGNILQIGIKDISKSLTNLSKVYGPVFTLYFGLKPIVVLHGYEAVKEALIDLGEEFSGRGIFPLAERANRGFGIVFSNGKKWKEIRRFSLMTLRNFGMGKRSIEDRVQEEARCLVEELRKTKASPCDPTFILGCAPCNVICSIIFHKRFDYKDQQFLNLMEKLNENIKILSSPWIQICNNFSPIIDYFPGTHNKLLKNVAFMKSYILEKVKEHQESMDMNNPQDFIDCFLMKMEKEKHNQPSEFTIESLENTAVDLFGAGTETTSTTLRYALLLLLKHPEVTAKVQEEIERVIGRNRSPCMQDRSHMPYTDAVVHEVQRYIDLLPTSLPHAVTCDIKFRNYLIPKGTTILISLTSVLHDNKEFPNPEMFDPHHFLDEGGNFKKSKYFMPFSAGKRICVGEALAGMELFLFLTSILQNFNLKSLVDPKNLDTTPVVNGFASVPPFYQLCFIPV
Chain of CYP2D6 (P10635 whole entry): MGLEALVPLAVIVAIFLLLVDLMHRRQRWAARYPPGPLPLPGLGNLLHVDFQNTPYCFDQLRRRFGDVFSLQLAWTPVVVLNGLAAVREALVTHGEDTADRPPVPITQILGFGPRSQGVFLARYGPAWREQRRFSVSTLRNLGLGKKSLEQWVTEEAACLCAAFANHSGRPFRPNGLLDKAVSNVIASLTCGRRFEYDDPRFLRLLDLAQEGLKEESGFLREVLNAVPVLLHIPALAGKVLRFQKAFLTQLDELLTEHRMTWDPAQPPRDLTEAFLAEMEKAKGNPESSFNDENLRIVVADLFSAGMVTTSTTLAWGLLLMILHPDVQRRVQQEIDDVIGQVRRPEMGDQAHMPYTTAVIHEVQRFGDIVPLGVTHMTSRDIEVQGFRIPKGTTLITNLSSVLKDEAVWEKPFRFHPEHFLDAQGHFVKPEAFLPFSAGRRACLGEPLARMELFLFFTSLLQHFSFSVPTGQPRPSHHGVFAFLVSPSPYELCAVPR

In the case of `COC(=O)c1ccc2c(c1)NC(=O)/C2=C(\Nc1ccc(N(C)C(=O)CN2CCN(C)CC2)cc1)c1ccccc1` [Nintedanib, nintedanib], the IC50 (as a rule, the midpoint of a concentration-inhibition curve) at CYP2C9 was 33 µM; against CYP2C9 (P450 inhibition IC50, 2C9, probe substrate diclofenac), at least 33 µM; on CYP3A4, 2300 nM; on CYP3A4 (P450 inhibition IC50, 3A4 (Mid), probe substrate midazolam), above 80000 nM; at CYP2C19 it was 51.3 µM; against CYP2C19 (P450 inhibition IC50, 2C19, probe substrate S-mephenytoin), at least 33 µM. In addition, the IC50 against CYP2D6 was 39.7 µM; on CYP2D6 (P450 inhibition IC50, 2D6, probe substrate dextromethorphan) it was at least 33 µM; on CYP1A2, 17.5 µM. The “P450 inhibition IC50, 3A4 (Mid)” value on CYP3A4 (probe substrate midazolam) is given as “did not show inhibition”. Also, in the data set “Caco-2 permeability” (Caco-2), the Papp A→B (commonly how fast a substance crosses the layer from the apical side) at 120 min, 2 μM worked out at 0.05 ×10⁻⁶ cm/s. In the data set “Caco-2 permeability” (Caco-2), the apparent permeability from apical to basolateral (Papp A→B) at 120 min, 20 μM was 0.29 ×10⁻⁶ cm/s. Also, the apparent permeability from basolateral to apical (Papp B→A) – broadly, the apparent permeability from the basolateral to the apical side of a cell layer – at 120 min, 2 μM in “Caco-2 permeability” (Caco-2) came out at 14.4 ×10⁻⁶ cm/s. In the data set “Caco-2 permeability” (Caco-2), this compound registered a basolateral-to-apical permeability (Papp B→A) at 120 min, 20 μM of 22.6 ×10⁻⁶ cm/s. For the same compound, the efflux ratio (commonly the permeability from basolateral to apical divided by that in the opposite direction, in the common usage) at 120 min, 2 μM in “Caco-2 permeability” (Caco-2, Efflux ratio, Caco-2, 2 μM, Papp(B-A)/Papp(A-B)) was around 319. Besides, the efflux ratio at 120 min, 20 μM in the data set “Caco-2 permeability” (Caco-2, Efflux ratio, Caco-2, 20 μM, Papp(B-A)/Papp(A-B)) is around 78. Besides, the Efflux ratio is reported as 319.81 in the data set with Caco-2 cell monolayer (Caco-2, 2 μM) and 78.24 in the data set on Caco-2 cell monolayer (Caco-2, 20 μM).

Values taken from PMC4532346 (Drug Design, Development and Therapy, 2015).
